The target in test [1] is Sigma non-opioid intracellular receptor 1 (Cavia porcellus, UniProt Q60492). The test is described as follows: Displacement of [3H]-pentazocine from sigma 1 receptor in guinea pig brain cortical membrane after 120 mins by scintillation counting analysis. The class given is cell membranes. Put shortly:
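Nonspecific binding defined with unlabeled (+)-pentazocine. Filtration, then scintillation counting. IC50 by nonlinear regression, converted to Ki by Cheng–Prusoff.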
Background: In a radioligand displacement assay an active substance lowers the binding of a labelled ligand.

Test [2] in a line: Cytotoxicity against human Paca3 cells assessed as decrease in cell viability using complete medium after 24 hrs by MTS assay. The class given is functional, cell-based. The settings on record: Paca3, 24 h. An outline of the steps: (§1)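 Cells in exponential growth, 3×10^3 per well, in medium with 10% FCS. Capan-2, PaCa3, MDA-MB 231, SUM 159 and PC3 were grown in DMEM/Ham's F12 with glutamine 2 mM and insulin 10 µg/ml. U87 was grown in EMEM and LNCaP in RPMI, each with glutamine. Compound 0.1–100 µM, continuous exposure (24 h; 48 h for the 48 h lines). MTS, OD 490 nm. IC50 read graphically. Three independent experiments in octuplicate.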

Test [3] in a line: Cytotoxicity against human SUM159 cells assessed as reduction in cell viability after 24 hrs in presence of 10% fetal calf serum by MTS assay. The class given is functional, cell-based. The settings on record: SUM-159-PT. An outline of the steps:
as §1
(Formazan colour is commonly taken as a measure of viable cells.)

The nature of test [4]: Cytotoxicity against human LNCAP cells assessed as reduction in cell viability after 24 hrs in presence of 10% fetal calf serum by MTS assay. The class given is functional, cell-based. Put shortly:
as §1

Test [5] can be described thus: Cytotoxicity against human U87 cells assessed as reduction in cell viability after 24 hrs in absence of 10% fetal calf serum by MTS assay. The note with it: U-87 MG. The test is classed as functional, cell-based, U-87MG ATCC. An outline of the steps: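 Cells starved 24 h in low-glucose medium without FCS, then treated 24 h with compound in serum-free conditions. MTS read-out, OD 490 nm, expressed as percent of untreated control. IC50 read graphically from the dose-response plot. Three independent experiments in octuplicate.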

Test [6] can be described thus: Induction of apoptosis in human Paca3 cells assessed as early apoptotic cells in presence of 10% fetal calf serum at 25 uM after 24 hrs by annexin V-FITC/propidium iodide staining-based flow cytometry (reference value: 5.6 +/- 0.3%). The test is classed as functional. On the technique in general: In flow cytometry, cells or beads pass a laser one at a time.
Test [7] is described as follows: Induction of apoptosis in human Paca3 cells assessed as late apoptotic cells in presence of 10% fetal calf serum at 25 uM after 24 hrs by annexin V-FITC/propidium iodide staining-based flow cytometry (reference value: 4 +/- 0.8%). The test is classed as functional.
Test [8] is described as follows: Induction of apoptosis in human Paca3 cells assessed as early apoptotic cells in absence of 10% fetal calf serum at 10 uM after 24 hrs by annexin V-FITC/propidium iodide staining-based flow cytometry (reference value: 3.5 +/- 0.7%). The test is classed as functional.
Test [9] concerns PC-3. In words: Cytotoxicity against human PC3 cells assessed as reduction in cell viability after 48 hrs in presence of 10% fetal calf serum by MTS assay. The test is classed as functional, cell-based. An outline of the steps:
as §1

We go through one compound from ChEMBL document CHEMBL3877244, “Synthesis and biological evaluation of new aryl-alkyl(alkenyl)-4-benzylpiperidines, novel Sigma Receptor (SR) modulators, as potential anticancer-agents” (Eur J Med Chem, 2016).

Active and inactive are the calls of the source. The rule behind the calls is not given here.

Sequence of Sigma non-opioid intracellular receptor 1 (Q60492 whole entry): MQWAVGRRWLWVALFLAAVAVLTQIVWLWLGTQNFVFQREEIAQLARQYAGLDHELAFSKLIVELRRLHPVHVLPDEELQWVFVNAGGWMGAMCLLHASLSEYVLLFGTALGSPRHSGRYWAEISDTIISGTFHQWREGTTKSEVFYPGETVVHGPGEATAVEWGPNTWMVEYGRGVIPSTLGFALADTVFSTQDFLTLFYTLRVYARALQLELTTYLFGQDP

With `C/C(=C\CN1CCC(Cc2ccccc2)CC1)c1ccc2ccccc2c1`, the Ki (usually a dissociation constant, usually derived from enzyme kinetics or from competition with a known ligand) in [1] was determined as 0.012 µM. Besides, the IC50 (in general, the concentration that inhibits the measured activity by half) in [2] stood at 49.8 µM; in test [3], 58.3 µM; in [4], 61.1 µM; in test [5] it was 10.5 µM. The Activity in test [6] was determined as 43.1%; in [7], 34.1%; in test [8], 10.9%. Moreover, the result in test [9] was Active.
